This is a sample that favours compounds with a hit; in the whole collection about 8.2% have one here.
D1 allo mod: allosterically modulates the human D1 dopamine receptor | P21728 | HEK293 D1, CRE-luciferase, dopamine EC30 potentiation; actives deviate in either direction | B-score at 10 µM | actives 5.9% (n = 58,000) | AID 641;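 active = luminescence count or its row- and column-corrected plate score outside the 99.7% band of the plate's sample wells, on either side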
M1 antagonist: blocks the rat M1 muscarinic receptor response to acetylcholine; CHO-M1 cells, Fluo-4 calcium, ACh EC80 antagonist mode; active compounds read low; B-score at 10 µM; actives 3.4% (n = 64,000);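 active = calcium fluorescence response, raw or row-and-column corrected B-score, differing from the plate sample mean either way at a set confidence level, mostly lower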
SF-1 act: activators of human nuclear receptor SF-1. Q13285. CHO-K1 Gal4-SF-1 LBD luciferase reporter; % increase over DMSO SF-1-specific signal. activation, % at 10 µM. actives 1.9% (n = 65,000);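 active = activation above the mean activation of all tested compounds plus 3 SD, cut at about 50% in these data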
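Material: CHO-K1 cells with Gal4–hSF-1 LBD chimera plus Gal4-driven luciferase / Input: 4,000 CHO-K1 cells per well / Incubation: compound exposure 20 h at 37 °C / Signal: luminescence read 15 min after SteadyLite luciferase reagent, after room-temperature equilibration / Read-out: percent activation versus DMSO / Benchmarks: DMSO negative control and −SF1 background wells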
M1 agonist: M1 muscarinic receptor agonism; B-score at 10 µM; AID 626; CHO-M1 cells, Fluo-4 calcium fluorescence, agonist mode; active compounds read high; actives 3% (n = 64,000);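 active = fluorescence rise, raw or as B-score row- and column-corrected plate score, outside the 99.7% band of its plate's samples, either direction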
HePTP inhibitor: inhibitors of human HePTP phosphatase | P35236 | recombinant HePTP phosphatase activity, OD absorbance | inhibition, % at 20 µM | actives 0.64% (n = 110,000); in the data active = inhibition above about 50%
Target sequence (P35236 whole entry, looked up): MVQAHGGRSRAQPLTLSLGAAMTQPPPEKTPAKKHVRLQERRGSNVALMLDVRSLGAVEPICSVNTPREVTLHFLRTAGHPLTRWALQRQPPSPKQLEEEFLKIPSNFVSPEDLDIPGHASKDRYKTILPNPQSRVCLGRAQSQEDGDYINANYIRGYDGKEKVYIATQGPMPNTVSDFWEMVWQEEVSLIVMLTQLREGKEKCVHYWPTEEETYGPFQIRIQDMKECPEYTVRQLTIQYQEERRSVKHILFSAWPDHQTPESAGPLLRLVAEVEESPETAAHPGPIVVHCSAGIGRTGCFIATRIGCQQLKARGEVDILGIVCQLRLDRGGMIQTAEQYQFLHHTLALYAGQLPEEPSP
RORa activator: activates the human nuclear receptor RORA | AID 560 | P35398 | CHO-K1 Gal4-RORA LBD luciferase reporter, luminescence; percent increase over mock-subtracted basal signal | activation, % at 10 µM | actives 1.5% (n = 65,000);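 active = activation above the mean of all tested compounds plus 3 SD, cut at about 49% in these data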
D1 PAM confirm: confirmation of human D1 dopamine receptor allosteric modulators. actives 88% (n = 2,200). luminescence at 10 µM. shares compounds with D1 allo mod. HEK293 D1 CRE-luciferase, dopamine EC30 potentiation; active compounds read high;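 active = luminescence in either of two replicates above the same-plate mean plus 3 SD of the low-dose dopamine control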
D1 ag no DA: secondary test of D1 modulators: activity without dopamine | HEK293 D1 CRE-luciferase, luminescence, no dopamine; active compounds read high | shares compounds with D1 allo mod | actives 0.8% (n = 1,900) | luminescence at 10 µM; in the data active = luminescence above about 3900
Isoprot counter: alters isoproterenol CRE-luciferase response in HEK293 cells. calls only at 10 µM. HEK293 D1 CRE-luciferase, isoproterenol EC30 counter-screen. AID 647. shares compounds with D1 allo mod. actives 63% (n = 2,200);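 active = luminescence in either replicate above plate mean of wells with a partly effective reference agonist dose plus 3 SD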;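 note: isoproterenol raises cAMP through native beta-adrenoceptor Gs so signal bypasses D1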
Of the large screens only hits and unclear results are named; the others gave an inactive call (follow-up assays come after a bar, where shown).

Cc1nc(NC(=O)C2C3CCC(O3)C2C(=O)O)sc1-c1ccccc1 (stereo not drawn)	none (no result: D1 allo mod, M1 antagonist, SF-1 act, M1 agonist, RORa activator)
CCSc1nnc(NC(=O)c2cnccn2)s1	none
CCCC1(c2ccccc2)NC(=O)N(CC(=O)c2[nH]c(C)c(C(=O)OCC)c2C)C1=O (stereo not drawn)	D1 allo mod 7 | D1 PAM confirm 8616 | D1 ag no DA inactive | Isoprot counter active
CCCc1nc2c(nnn2Cc2ccccc2)c(=O)[nH]1	D1 allo mod 7.1 | D1 PAM confirm 11892 | D1 ag no DA inactive | Isoprot counter active
Cc1ccc(N2C(=O)/C(=C/C=C/c3ccccc3)C(=O)NC2=S)cc1	none (no result: D1 allo mod, M1 antagonist, SF-1 act, M1 agonist, RORa activator)
CC(C)CC1(C)NC(=O)NC1=O (stereo not drawn)	D1 allo mod 2.99 | D1 PAM confirm inactive | D1 ag no DA inactive | Isoprot counter inactive
CC(=O)Nc1ccc(C2=N/C(=C/c3ccc(-c4ccc(C)c(Cl)c4)o3)C(=O)O2)cc1	none (no result: D1 allo mod, M1 antagonist, SF-1 act, M1 agonist, RORa activator)
COc1ccc(Cl)cc1NC(=O)c1cc(Cl)ccc1OC	none (no result: D1 allo mod, M1 antagonist, SF-1 act, M1 agonist, RORa activator)
CCOC(=O)CC(=O)Nc1ccc(C(=O)OCC)cc1	D1 allo mod 4.54 | D1 PAM confirm inactive | D1 ag no DA inactive | Isoprot counter inactive
COc1nc(NCCC2=CCCCC2)nc(OC)n1	D1 allo mod 7.2 | D1 PAM confirm 8312 | D1 ag no DA inactive | Isoprot counter active
CC1C=Cc2ccccc2N1C(=O)c1ccccc1 (stereo not drawn)	D1 allo mod 4 | D1 PAM confirm 9976 | D1 ag no DA inactive | Isoprot counter inactive
O=C(CSc1nc(Nc2ccccc2)nc(N2CCOCC2)n1)Nc1ccc2c(c1)OCCO2	D1 allo mod 3.4 | D1 PAM confirm 8860 | Isoprot counter active
COc1ccc(OC)c(C2=NOC(C(=O)Nc3cccc(C(C)=O)c3)C2)c1 (stereo not drawn)	D1 allo mod 3.7 | D1 PAM confirm 9256 | D1 ag no DA inactive | Isoprot counter inactive
Cc1csc(NC(=O)CSc2nnc(-c3ccncc3)n2C)n1	none
CCn1nc(NC(=O)c2ccco2)c2cc3ccccc3nc21	D1 allo mod 14 | D1 PAM confirm 12332 | D1 ag no DA inactive | Isoprot counter active
COC(=O)c1ccc(Cn2cnc3c(sc4nc(N5CCOCC5)c5c(c43)CCCC5)c2=O)o1	D1 allo mod 6.76 | D1 PAM confirm 8596 | D1 ag no DA inactive | Isoprot counter active
CNc1nc2sc3c(c2c(=O)n1C)CC(C)(C)SC3	none
COc1ccc(OC)c(NC2c3ncccc3C(=O)N2Cc2ccco2)c1 (stereo not drawn)	D1 allo mod 8.7 | D1 PAM confirm 11124 | Isoprot counter active
CCCC(=O)Nc1c2c(nn1-c1ccc(OC)cc1)CS(=O)C2 (stereo not drawn)	D1 allo mod 3.2 | D1 PAM confirm inactive | D1 ag no DA inactive | Isoprot counter inactive
C/C=C/Cn1c(SCc2ccc(C)cc2)nc2c1c(=O)[nH]c(=O)n2C	D1 allo mod 11.9 | D1 PAM confirm 26548 | D1 ag no DA inactive | Isoprot counter active
O=c1[nH]c(C2CCCN(S(=O)(=O)c3ccccc3)C2)nc2c1nnn2Cc1ccccc1F (stereo not drawn)	D1 allo mod 6.8 | D1 PAM confirm 12364 | D1 ag no DA inactive | Isoprot counter active
N#Cc1c(N)sc2c1CCCCCC2	D1 allo mod 5.85 | D1 PAM confirm 13464 | D1 ag no DA inactive | Isoprot counter inactive
O=C(NCCc1c[nH]c2ccccc12)c1cc(S(=O)(=O)N2CCCCC2)ccc1N1CCOCC1	none
O=C(CSc1nc(Nc2ccccc2)nc(N2CCOCC2)n1)N1CCCC1	D1 allo mod 5.57 | D1 PAM confirm 9432 | D1 ag no DA inactive | Isoprot counter active
O=C(Nc1nc2n(n1)C(c1ccc(Cl)cc1)CC(c1ccc(Cl)cc1)N2)c1ccco1 (stereo not drawn)	none
